Test results taken from paper PMC3302728 (Nature Communications, 2011).

Columns and labels:
[1] = target: GluN2D ligand-binding domain (Rattus norvegicus, UniProt Q62645, DEL565-685); assay: X-ray crystallography; settings: co-crystal with 10 mM ligand; D1-D2 cleft
[2] = target: GluN1/GluN2D NMDA receptor (Rattus norvegicus, UniProt P35439+Q62645); assay: EC50 of agonist response; type: cell-based
Procedure, shortened: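 Xenopus laevis oocytes injected with 5-10 ng cRNA (GluN1:GluN2 ratio 1:2), stored at 15°C, recorded 2-4 days later at 23°C. Two-electrode voltage clamp at -30 to -60 mV in pH 7.4 HEPES bath with Ba2+ and 30 μM glycine. Concentration-response curves fitted per oocyte with a Hill equation to give EC50 and Hill coefficient.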

GluN2D ligand-binding domain, sequence (Q62645 424-564, stated change not applied): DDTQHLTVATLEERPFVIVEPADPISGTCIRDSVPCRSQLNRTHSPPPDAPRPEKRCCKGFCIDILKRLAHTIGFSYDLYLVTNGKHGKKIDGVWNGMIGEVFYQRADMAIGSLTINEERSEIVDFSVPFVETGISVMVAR
GluN2D ligand-binding domain, sequence (Q62645 686-827, stated change not applied): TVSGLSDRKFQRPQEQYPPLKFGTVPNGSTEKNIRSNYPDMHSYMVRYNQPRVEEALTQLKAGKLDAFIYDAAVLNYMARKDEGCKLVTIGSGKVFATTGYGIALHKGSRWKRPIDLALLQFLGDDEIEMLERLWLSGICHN
GluN1/GluN2D NMDA receptor, sequence (Q62645 28-1323, other chains not shown): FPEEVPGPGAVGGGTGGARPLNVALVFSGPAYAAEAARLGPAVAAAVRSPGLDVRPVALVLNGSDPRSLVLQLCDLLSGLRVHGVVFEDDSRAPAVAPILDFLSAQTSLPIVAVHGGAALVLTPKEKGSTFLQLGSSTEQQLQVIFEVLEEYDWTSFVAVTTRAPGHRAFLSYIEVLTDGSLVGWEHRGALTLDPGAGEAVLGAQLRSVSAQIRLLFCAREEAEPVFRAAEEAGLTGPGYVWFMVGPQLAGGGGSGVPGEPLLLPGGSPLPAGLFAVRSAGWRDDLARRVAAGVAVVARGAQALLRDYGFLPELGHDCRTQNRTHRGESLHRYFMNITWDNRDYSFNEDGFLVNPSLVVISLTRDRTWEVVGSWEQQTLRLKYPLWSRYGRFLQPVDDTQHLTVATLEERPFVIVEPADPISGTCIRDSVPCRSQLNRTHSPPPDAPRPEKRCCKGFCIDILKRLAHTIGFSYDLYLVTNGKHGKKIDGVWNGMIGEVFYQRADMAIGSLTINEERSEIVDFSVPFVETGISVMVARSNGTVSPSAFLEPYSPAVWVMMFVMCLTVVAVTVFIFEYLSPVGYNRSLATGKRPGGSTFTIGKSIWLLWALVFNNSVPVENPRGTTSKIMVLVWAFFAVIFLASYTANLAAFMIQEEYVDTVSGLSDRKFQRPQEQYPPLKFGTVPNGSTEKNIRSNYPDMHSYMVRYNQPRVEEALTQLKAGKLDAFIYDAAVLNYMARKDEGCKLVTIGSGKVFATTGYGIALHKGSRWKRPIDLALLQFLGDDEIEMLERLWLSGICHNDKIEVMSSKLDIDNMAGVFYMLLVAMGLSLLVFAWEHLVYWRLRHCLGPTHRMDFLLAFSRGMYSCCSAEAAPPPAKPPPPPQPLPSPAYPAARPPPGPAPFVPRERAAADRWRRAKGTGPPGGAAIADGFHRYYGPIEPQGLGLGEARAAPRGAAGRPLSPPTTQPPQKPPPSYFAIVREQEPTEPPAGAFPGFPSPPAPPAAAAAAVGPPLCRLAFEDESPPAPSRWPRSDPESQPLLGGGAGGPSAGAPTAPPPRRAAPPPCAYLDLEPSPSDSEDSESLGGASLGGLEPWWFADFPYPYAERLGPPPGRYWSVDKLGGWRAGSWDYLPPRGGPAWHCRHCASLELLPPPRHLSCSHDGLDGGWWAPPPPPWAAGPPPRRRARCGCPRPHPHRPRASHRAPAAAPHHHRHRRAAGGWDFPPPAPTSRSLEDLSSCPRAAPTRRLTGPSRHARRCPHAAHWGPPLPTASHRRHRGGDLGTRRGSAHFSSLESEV

EC50 [2] | Compound | X-ray crystallography [1]
 | N[C@H](CCC(=O)O)C(=O)O [D-glutamate] | GluN2D ligand-binding domain structures in complex with D- and L-glutamate, L-aspartate, and NMDA
5 µM | N[C@@H](CC(=O)O)C(=O)O [L-aspartate] | GluN2D ligand-binding domain structures in complex with D- and L-glutamate, L-aspartate, and NMDA
 | N[C@@H](CCC(=O)O)C(=O)O [L-glutamate] | GluN2D ligand-binding domain structures in complex with D- and L-glutamate, L-aspartate, and NMDA
